From PubChem BioAssay come the findings set out here.

For orientation: viability means a read-out of living cells in per cent, often relative to untreated cells. The inhibition is the relative decrease from the control value, in per cent.

Activity calls are given as the source filed them.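 How the source made its calls, unless noted: active means viability at or under a set limit in both replicates, limit being median viability minus 3 SD (cut at about 48% in these data, passing the limit was not always enough); inconclusive means at or under the limit in just one replicate; inactive means at or above the limit in both replicates.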

A short description of assay [1]: Her2 expression decrease, cell viability multiplex – SKBR3 breast tumor cells, AlphaScreen, ATP viability, primary screen (AID 461;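 active means Her2 level under about 52% in both replicate screens, with viability over 70% of control, limit read from the data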;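 on Her2 level: lower value means less Her2 protein in the cells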;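 on viability: percent of carrier control wells set as 100% viability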). Conditions: SKBR3 Her2 protein level, 18-24 h, measured here: SKBR3 viability, ATP luminescence, at 10 µM. A general note: In Alpha technology, singlet oxygen from a donor bead excites a nearby acceptor bead.
Assay [2] addresses Receptor tyrosine-protein kinase erbB-2 (Homo sapiens) (UniProt P04626). The assay is described as above. Conditions: 18-24 h, at 10 µM, stronger effect = lower value.
A short description of assay [3]: reduced viability of SK-BR-3 breast cancer cells – cell-based, 24 h, human, pilot screen (AID 572;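 active means viability at or below 10% of carrier control in both of two separate runs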;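 further: compound exposure lasted between 18 and 24 h rather than exactly 24 h; 100% = carrier-treated control wells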). The conditions noted are these: SK-BR-3 viability, CellTiter-Glo luminescence, at 10 µM, stronger effect = lower value.
Assay [4] can be described thus: HUVEC growth inhibition – cell-based, human, primary screen (AID 575;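 active means viability at or below 30% in both replicate assays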;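 further: 100% = median of untreated cell wells with 0.1% DMSO on each plate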). The conditions noted are these: HUVEC proliferation, CellTiter-Glo luminescence, 72 h; at 10 µM; stronger effect = lower value. The method in brief: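 system = HUVEC primary cells | amount = 1250 cells/well | buffer or medium = supplemented EBM, 2% fetal bovine serum | dosing = single-point 10 µM, DMSO 0.1% final | times = 72 h compound incubation | detection = CTG luminescence | read-out = % viability relative to median vehicle-well signal on each plate | control set = vehicle and MePR control wells | format = collagen-coated 384-well format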
(In ATP-based viability assays light output follows the ATP content of the culture.)

Assay [5] in a line: H69AR cell proliferation blockers – human, duplicate replicates, primary screen (AID 580).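 Further: 100% = mean luminescence of untreated wells and 0% = no signal.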 Conditions: H69AR lung tumor cells viability, ATP luminescence, 72 h; at 10 µM; stronger effect = lower value.
Assay [6] is described as follows: MRP1 drug-resistance reversers in H69AR cells – cell-based, doxorubicin co-treatment, pilot screen (AID 601;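 active means viability loss from added drug above about 55%, and viability with drug at most 40%, in both replicates, limit read from the data, passing the limit was not always enough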). Conditions: CellTiter-Glo, 72 h, at 10 µM; for differential viability (reversal): stronger effect = higher value.
A short description of assay [7]: yeast transport mutant growth inhibition pilot in 384-well plates, post-Golgi transport modulator project (AID 636; in the data active means inhibition above about 31%). Conditions: absorbance 615 nm, about 18 h, stronger effect = higher value.
Assay [8] is described as follows: growth suppression of yeast trafficking mutant, preliminary HTS, modulators of trafficking downstream of Golgi apparatus project, 1536-format plate, OD 615 nm (AID 637; in the data active means inhibition above about 30%). The conditions noted are these: yeast transport mutant growth, absorbance 615 nm, 18 h; stronger effect = higher value.
[9] abbreviates: H69AR cells + 2 uM doxorubicin, measured here: viability with 2 uM doxorubicin, stronger effect = lower value.
Setting [10] is: H69AR cells, compound alone cytotoxicity.

Sequence of Receptor tyrosine-protein kinase erbB-2 (Homo sapiens) (P04626 whole entry, looked up): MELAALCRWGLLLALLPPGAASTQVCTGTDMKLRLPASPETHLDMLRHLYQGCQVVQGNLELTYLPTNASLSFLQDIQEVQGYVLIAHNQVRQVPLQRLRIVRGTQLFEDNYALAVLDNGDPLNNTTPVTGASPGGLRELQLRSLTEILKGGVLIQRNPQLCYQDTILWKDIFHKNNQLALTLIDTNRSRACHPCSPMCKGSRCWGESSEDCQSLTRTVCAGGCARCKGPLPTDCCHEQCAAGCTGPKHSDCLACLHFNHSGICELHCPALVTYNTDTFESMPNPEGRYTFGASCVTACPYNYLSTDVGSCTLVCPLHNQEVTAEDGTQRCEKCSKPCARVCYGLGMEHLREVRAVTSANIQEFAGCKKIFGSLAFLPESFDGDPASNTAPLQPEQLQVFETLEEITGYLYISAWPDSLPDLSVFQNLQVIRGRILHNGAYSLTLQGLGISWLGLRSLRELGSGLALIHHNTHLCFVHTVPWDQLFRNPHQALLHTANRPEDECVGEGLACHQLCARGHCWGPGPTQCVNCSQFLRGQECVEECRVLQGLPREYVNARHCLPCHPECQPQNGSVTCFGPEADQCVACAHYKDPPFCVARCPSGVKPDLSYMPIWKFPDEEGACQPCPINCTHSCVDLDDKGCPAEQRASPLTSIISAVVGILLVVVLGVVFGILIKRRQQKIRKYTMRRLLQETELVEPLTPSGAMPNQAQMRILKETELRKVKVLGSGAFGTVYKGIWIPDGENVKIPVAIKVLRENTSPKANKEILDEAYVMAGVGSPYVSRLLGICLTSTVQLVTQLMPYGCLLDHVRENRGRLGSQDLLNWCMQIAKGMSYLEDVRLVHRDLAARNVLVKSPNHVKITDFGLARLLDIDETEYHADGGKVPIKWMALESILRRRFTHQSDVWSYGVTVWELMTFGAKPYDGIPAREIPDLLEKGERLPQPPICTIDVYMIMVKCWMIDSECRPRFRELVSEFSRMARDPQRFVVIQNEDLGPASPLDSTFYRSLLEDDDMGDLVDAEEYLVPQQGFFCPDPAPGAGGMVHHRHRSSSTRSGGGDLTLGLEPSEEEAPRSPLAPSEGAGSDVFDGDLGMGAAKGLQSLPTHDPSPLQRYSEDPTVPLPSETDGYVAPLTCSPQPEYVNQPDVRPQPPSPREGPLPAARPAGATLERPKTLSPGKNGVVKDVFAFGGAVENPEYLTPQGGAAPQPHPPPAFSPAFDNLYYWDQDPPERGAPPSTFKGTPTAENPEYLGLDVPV

As to `O=S(=O)(c1ccc(OCC(O)CN2CCC(Cc3ccccc3)CC2)cc1)N1CCOCC1` (stereo not given), the viability is 81.5% in assay [1]; 81.5% (inactive) in assay [3]; 73.4% (inactive) in assay [4]; 84.8% (inactive) in assay [5]; 94.2% in assay [6] (setting [9]); 84.8% in assay [6] (setting [10]). The Her2 level in assay [2] was 81.5% (inactive). Further, the differential viability (reversal) in assay [6] (H69AR cells + 2 uM doxorubicin) was -9.48% (inactive). Besides, the results for the inhibition in assay [7] and in assay [8] were -6.45% (inactive) and -5.24% (inactive), respectively.
Turning to `O=C(O)c1ccc2c(c1)N(Cc1ccccc1F)C(=O)c1ccccc1S2=O` (stereo not given), the viability in assay [1] is 96%; in assay [3] it was 96% (inactive); in assay [4] it was 92.8% (inactive); in assay [5], 103% (inactive); in assay [6] (setting [9]) it was 97.8%; in assay [6] (setting [10]) it was 103%. In addition, in assay [2], the Her2 level was 83.5% (inactive). In addition, in assay [6] (H69AR cells + 2 uM doxorubicin), the differential viability (reversal) was 5.27% (inactive). Besides, the inhibition in assay [7] was -3.73% (inactive); in assay [8] it was 4.43% (inactive).
For `Cc1ncc(CO)c2c1OC(C)(C)OC2`, the viability was 95.5% in assay [1]; 95.5% (inactive) in assay [3]; 92.8% (inactive) in assay [4]; 93.5% (inactive) in assay [5]; 89% in assay [6] (setting [9]); 93.5% in assay [6] (setting [10]). For the same molecule, the Her2 level in assay [2] is 104% (inactive). Moreover, the differential viability (reversal) in assay [6] (H69AR cells + 2 uM doxorubicin) was 4.48% (inactive). The inhibition is -5.79% (inactive) in assay [7] and -0.91% (inactive) in assay [8].
Consider `CCOC(=O)c1[nH]nc(N)c1NC(=O)c1ccc(Cl)cc1Cl`, for which the viability in assay [1] is 79.5%; in assay [3] it was 79.5% (inactive); in assay [4], 89.9% (inactive); in assay [5], 87.8% (inactive); in assay [6] (setting [9]), 83.8%; in assay [6] (setting [10]) it was 87.8%. Moreover, in assay [2], the Her2 level is 120% (inactive). For the same molecule, the differential viability (reversal) in assay [6] (H69AR cells + 2 uM doxorubicin) was 3.99% (inactive). The results for the inhibition in assay [7] and in assay [8] were 3.6% (inactive) and 8.89% (inactive), respectively.
For `O=C1CCC(=O)N1OCCCOc1ccc(Br)cc1Cl`, the viability in assay [1] was 106%; in assay [3], 106% (inactive); in assay [4], 90% (inactive); in assay [5], 93.5% (inactive); in assay [6] (setting [9]) it was 95.9%; in assay [6] (setting [10]) it was 93.5%. The Her2 level in assay [2] was 98.5% (inactive). Also, in assay [6] (H69AR cells + 2 uM doxorubicin), the differential viability (reversal) is -2.35% (inactive). Besides, the inhibition in assay [7] was 0.13% (inactive); in assay [8], 2.22% (inactive).
On to `c1ccc2c(c1)CNC1(CCCCC1)C2`, for which the viability in assay [1] is 103%; in assay [3] it was 103% (inactive); in assay [4] it was 103% (inactive); in assay [5] it was 102% (inactive); in assay [6] (setting [9]), 88.6%; in assay [6] (setting [10]) it was 102%. For the same molecule, the Her2 level in assay [2] was 94.5% (inactive). Also, the differential viability (reversal) in assay [6] (H69AR cells + 2 uM doxorubicin) was 12.9% (inactive). Also, the inhibition is -8.63% (inactive) in assay [7] and 1.27% (inactive) in assay [8].
In the case of `CCCC1C(C#N)=C(N)Oc2n[nH]c(C(C)(C)C)c21` (stereo not given), the viability was 106% in assay [1]; 106% (inactive) in assay [3]; 95.1% (inactive) in assay [4]; 105% (inactive) in assay [5]; 94.4% in assay [6] (setting [9]); 105% in assay [6] (setting [10]). In assay [2], the Her2 level was 99.5% (inactive). Further, the differential viability (reversal) in assay [6] (H69AR cells + 2 uM doxorubicin) is 11% (inactive). For the same molecule, the inhibition in assay [7] was -6.97% (inactive); in assay [8], -7.58% (inactive).
Turning to `CCCNS(=O)(=O)c1ccc(C(=O)NCC2CCCO2)cc1` (stereo not given), the viability was 96.5% in assay [1]; 96.5% (inactive) in assay [3]; 106% (inactive) in assay [4]; 95.1% (inactive) in assay [5]; 96.4% in assay [6] (setting [9]); 95.1% in assay [6] (setting [10]). Moreover, in assay [2], the Her2 level was 74.5% (inactive). Further, the differential viability (reversal) in assay [6] (H69AR cells + 2 uM doxorubicin) is -1.32% (inactive). The inhibition in assay [7] was -3.56% (inactive); in assay [8], 0.16% (inactive).
As to `Cc1cc(C(F)F)n2ncc(C(=O)NC3CCCCCC3)c2n1`, the viability is 89.5% in assay [1]; 89.5% (inactive) in assay [3]; 78.1% (inactive) in assay [4]; 89.9% (inactive) in assay [5]; 90.2% in assay [6] (setting [9]); 89.9% in assay [6] (setting [10]). The Her2 level in assay [2] was 86% (inactive). Moreover, the differential viability (reversal) in assay [6] (H69AR cells + 2 uM doxorubicin) is -0.225% (inactive). In addition, the inhibition was -4.74% (inactive) in assay [7] and 8.69% (inactive) in assay [8].
Take `Cc1cc(C)c2c(n1)nn1c(C3CC3)cc(C(F)(F)F)nc21`: the viability in assay [1] was 106%; in assay [3], 106% (inactive); in assay [4], 90.7% (inactive); in assay [5], 92.4% (inactive); in assay [6] (setting [9]), 96.4%; in assay [6] (setting [10]), 92.4%. For the same molecule, the Her2 level in assay [2] is 89% (inactive). The differential viability (reversal) in assay [6] (H69AR cells + 2 uM doxorubicin) is -4.02% (inactive). For the same molecule, the inhibition in assay [7] is -5.41% (inactive); in assay [8], 2.54% (inactive).
Turning to `CCOC(=O)C1CCN(C(=O)CSc2cc(=O)n(CC)c3ccccc23)CC1`, the viability in assay [1] is 85%; in assay [3] it was 85% (inactive); in assay [4] it was 84% (inactive); in assay [5], 92.4% (inactive); in assay [6] (setting [9]), 82%; in assay [6] (setting [10]), 92.4%. Moreover, the Her2 level in assay [2] is 99.5% (inactive). The differential viability (reversal) in assay [6] (H69AR cells + 2 uM doxorubicin) was 10.4% (inactive). Also, the inhibition was -0.39% (inactive) in assay [7] and -5.09% (inactive) in assay [8].
Take `O=C(c1ccco1)N1CCN(c2ccc(Cl)cc2)CC1`: the viability is 86% in assay [1]; 86% (inactive) in assay [3]; 95.6% (inactive) in assay [4]; 99.8% (inactive) in assay [5]; 80.8% in assay [6] (setting [9]); 99.8% in assay [6] (setting [10]). For the same molecule, the Her2 level in assay [2] is 116% (inactive). The differential viability (reversal) in assay [6] (H69AR cells + 2 uM doxorubicin) was 19.1% (inactive). For the same molecule, the inhibition in assay [7] was -0.93% (inactive); in assay [8], -5.4% (inactive).
With `COc1ccccc1N1C(=O)c2ccccc2NC1c1ccncc1` (stereo not given), the viability in assay [1] was 104%; in assay [3] it was 104% (inactive); in assay [4] it was 101% (inactive); in assay [5] it was 104% (inactive); in assay [6] (setting [9]) it was 94%; in assay [6] (setting [10]), 104%. For the same molecule, in assay [2], the Her2 level was 100% (inactive). For the same molecule, the differential viability (reversal) in assay [6] (H69AR cells + 2 uM doxorubicin) is 9.81% (inactive). For the same molecule, the values for the inhibition in assay [7] and in assay [8] were -1.51% (inactive) and -7.14% (inactive), respectively.
In the case of `O=C(NCC1CCCO1)c1ccccc1-c1nc(-c2ccc(Cl)cc2)no1` (stereo not given), the viability is 78.5% in assay [1]; 78.5% (inactive) in assay [3]; 76% (inactive) in assay [4]; 95.1% (inactive) in assay [5]; 88.1% in assay [6] (setting [9]); 95.1% in assay [6] (setting [10]). In assay [2], the Her2 level is 87.5% (inactive). Further, the differential viability (reversal) in assay [6] (H69AR cells + 2 uM doxorubicin) is 6.99% (inactive). For the same molecule, the results for the inhibition in assay [7] and in assay [8] were -5.68% (inactive) and 1.8% (inactive), respectively.
